Results published in paper PMC6416488 (Protein and Peptide Letters, 2019).

Experiments:
[1] = Solvent- and light-mediated curcumin degradation; format: physicochemical; details: absolute ethanol, 10 μM curcumin, absorbance 420 nm
Outline: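 Test compound: 5 mM methanol stock diluted to 10 μM in absolute ethanol. Samples were held at room temperature either in darkness or under a 100 W lamp. Absorbance maximum at 420 nm was recorded at intervals within 30 min. Degradation rate was taken from the initial slope of a best-fit line.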

[2] = Effect of temperature on hydrolytic stability of curcumin; format: physicochemical; details: 80°C, 10 μM curcumin, 20 mM sodium phosphate buffer pH 7.0, 60 min, darkness
Outline: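 Test compound: 1 mM methanol stock diluted to 10 μM in 20 mM sodium phosphate buffer pH 7.0. Kept in darkness at 4, 25, 37 or 80 °C for up to 60 min and sampled at set intervals. Fluorescence spectra were taken at excitation 420 nm, emission 440–700 nm, with slits 10/20. Maximum emission was followed over time, and the decomposition rate was taken from the initial slope of a linear fit.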

[3] = molecular target: native (unmodified) BSA (Bos taurus, UniProt P02769); experiment: Intrinsic fluorescence quenching, binding constant and thermodynamics; set-up: species or system Bovine; details: unmodified albumin
[4] = molecular target: modified (acetylated) BSA (Bos taurus, UniProt P02769); experiment: Intrinsic fluorescence quenching, binding constant and thermodynamics; set-up: species or system Bovine; details: modified albumin
Outline: (§1)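 Proteins were acetylated at 10% w/v in water, 30 °C, pH 7.5–8.5, with acetic anhydride 0.5 g/g protein added over 30–90 min. They were dialysed 24 h against 20 mM phosphate pH 7.0, and lysine modification was checked by TNBS. β-lg was purified from cow milk (>97% by SDS-PAGE). Protein (1 μM) was mixed 1 min with test compound (0–2 μM). Intrinsic fluorescence was read at ex 290, em 310–700 nm. Kb and n came from a double-log Stern–Volmer plot, ΔH°/ΔS° from van't Hoff, and ΔG° from Gibbs.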

[5] = molecular target: T1, native (unmodified) β-lg (Bos taurus, UniProt P02754); experiment: Intrinsic fluorescence quenching, binding constant and thermodynamics; set-up: species or system Bovine; details: unmodified B-LG
T1 sequence (P02754 17-178): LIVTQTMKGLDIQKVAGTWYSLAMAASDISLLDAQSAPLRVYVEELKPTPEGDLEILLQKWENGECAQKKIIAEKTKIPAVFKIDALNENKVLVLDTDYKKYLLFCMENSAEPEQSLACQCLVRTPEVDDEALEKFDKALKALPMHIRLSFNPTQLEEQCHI
Outline: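 Unmodified protein was used; β-lg was purified from fresh cow milk (>97% by SDS-PAGE). Protein (1 μM) in 20 mM sodium phosphate pH 7.0 was co-incubated 1 min with test compound (0–2 μM). Quenching was read at excitation 290 nm, emission 310–700 nm, slits 5/10 nm. Kb and n came from a modified Stern–Volmer double-log plot, ΔH° and ΔS° from the van't Hoff ln Kb vs 1/T slope and intercept, and ΔG° from the Gibbs equation. Data points are means of three determinations.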

[6] = molecular target: T2, modified (acetylated) β-lg (Bos taurus, UniProt P02754); experiment: Intrinsic fluorescence quenching, binding constant and thermodynamics; set-up: species or system Bovine; details: modified B-LG
T2 sequence (P02754 17-178): T1 sequence (P02754 17-178)
Outline: as §1

[7] = system: SKNMC cells; experiment: MTT assay, in vitro anti-cancer activity; format: cell-based, human; details: 44 µM, 24 h
Outline: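 SKNMC cells were grown in DMEM with 10% FBS and 1% penicillin–streptomycin at 37 °C, 5% CO2, 95% humidity. They were seeded at 20,000/well and pre-incubated 24 h. Medium was replaced with protein-free DMEM, and test compound in DMSO (0–50 μM), alone or protein-complexed, was added for 24 h. MTT (0.5 mg/mL) was added for 4 h, formazan was dissolved in DMSO, and A570 was read. Viability is relative to untreated cells; three separate experiments.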

[8] = system: PC12 cells; experiment: Intracellular ROS; format: cell-based, rat; details: 1 μM curcumin pretreatment 6 h, H2O2 125 μM 16 h, DCFH-DA
Outline: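 PC12 cells were seeded at 20,000/well and pre-incubated 24 h, then switched to protein-free DMEM. They were pretreated 6 h with 1 μM test compound or its protein complex, then exposed to freshly prepared H2O2 (125 μM) for 16 h. DCFH-DA (10 μM) was added for 45 min at 37 °C. Cells were washed twice in PBS, and DCF fluorescence (ex 480/488, em 540/525 nm) was read by microplate reader. Controls were DMSO-treated cells. Results are mean ± S.E.M. of three experiments.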

[9] = ref 3b; cited from earlier work
[10] = physiological pH; cited from earlier work
[11] = extremely safe even at very high doses; cited from earlier work
[12] = phase I trial, oral administration of 3.6 g/day; cited from earlier work
[13] = without and in the presence of β-lg; ref 10d; cited from earlier work

Sequence of modified (acetylated) BSA (P02769 25-607): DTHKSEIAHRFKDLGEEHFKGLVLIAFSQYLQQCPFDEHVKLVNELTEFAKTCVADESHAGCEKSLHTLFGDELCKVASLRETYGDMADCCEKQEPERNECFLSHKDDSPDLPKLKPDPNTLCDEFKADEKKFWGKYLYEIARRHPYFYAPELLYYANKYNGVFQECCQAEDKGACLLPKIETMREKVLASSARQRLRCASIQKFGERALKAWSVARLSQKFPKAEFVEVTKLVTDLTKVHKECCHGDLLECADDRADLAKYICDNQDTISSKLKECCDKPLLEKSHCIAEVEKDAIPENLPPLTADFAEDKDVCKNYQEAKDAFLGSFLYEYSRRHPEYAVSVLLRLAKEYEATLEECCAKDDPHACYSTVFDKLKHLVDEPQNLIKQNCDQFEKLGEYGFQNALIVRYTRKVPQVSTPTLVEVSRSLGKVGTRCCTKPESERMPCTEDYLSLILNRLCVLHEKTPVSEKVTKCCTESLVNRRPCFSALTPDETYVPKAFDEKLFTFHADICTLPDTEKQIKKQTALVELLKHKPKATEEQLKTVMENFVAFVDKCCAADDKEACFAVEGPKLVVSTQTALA
Sequence of native (unmodified) BSA (P02769 25-607): as above

degradation in non-aqueous solvent [1]: did not degrade
initial curcumin population remained intact [2]: more than 40%
ΔG° ([3]; 310 K (per Table S1)): -9.1702 ± 0.2751 kcal/mol
N (number of curcumin binding sites) ([3]; Table 1): 1.249±0.02
ΔH° ([3]; van't Hoff, 277-310 K): 6.4971 ± 0.195 kcal/mol
ΔS° ([3]; van't Hoff, 277-310 K): 0.212±0.002 J mol^-1·K^-1
ΔG° ([4]; 310 K (per Table S1)): -4.6953 ± 0.141 kcal/mol
N (number of curcumin binding sites) ([4]; Table 1): 0.975±0.015
ΔH° ([4]; van't Hoff, 277-310 K): -8.1783 ± 0.163 kcal/mol
ΔS° ([4]; van't Hoff, 277-310 K): -0.047±0.001 J mol^-1·K^-1
ΔG° ([5]; 310 K (per Table S1)): -7.0335 ± 0.4218 kcal/mol
N (number of curcumin binding sites) ([5]; Table 1): 1.145±0.034
ΔH° ([5]; van't Hoff, 277-310 K): -6.4892 ± 0.195 kcal/mol
ΔS° ([5]; van't Hoff, 277-310 K): 0.007±0.001 J mol^-1·K^-1
ΔG° ([6]; 310 K (per Table S1)): -9.6836 ± 0.387 kcal/mol
N (number of curcumin binding sites) ([6]; Table 1): 1.347±0.042
ΔH° ([6]; van't Hoff, 277-310 K): 2.227 ± 0.0225 kcal/mol
ΔS° ([6]; van't Hoff, 277-310 K): 0.161±0.006 J mol^-1·K^-1
Substance: 1,7-bis(4-hydroxy-3-methoxyphenyl)-1,6- heptadiene-3,5-dione [curcumin]
cell viability [7]: 88%
effect on H2O2-induced intracellular ROS levels [8]: significantly reduced
solubility in water [9]: about 11 ng/mL
time to molecular fragmentation and degradation by hydrolysis [10]: ≤ 30 min
safe dose [11]: 8 to 12 g/day
concentration of curcumin in plasma [12]: 11.1 nM
concentration of curcumin in target tissues [12]: 1300 nM
curcumin half-life [13]: 30.8 min
